Assay results taken from ChEMBL document CHEMBL1135501, “Synthesis and biological evaluation at nicotinic acetylcholine receptors of N-arylalkyl- and N-aryl-7-azabicyclo[2.2.1]heptanes” (J Med Chem, 2002).

Experiments:
[1] = biological target: T1, Neuronal acetylcholine receptor; alpha4/beta2 (Rattus norvegicus) (UniProt P09483+P12390); experiment: In vitro inhibition of [3H]cytisine binding in rat brain tissue at Nicotinic acetylcholine receptor alpha4-beta2 at 100 uM; format: tissue-based
[2] = biological target: T2, Neuronal acetylcholine receptor; alpha4/beta2 (Rattus norvegicus, UniProt P09483+P12390); experiment: In vitro binding affinity by inhibiting [3H]dopamine release in rat brain tissue at aNicotinic acetylcholine receptor alpha4-beta2; format: functional, tissue-based
Outline: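 Striatal slices (250 µm) from male Sprague-Dawley rats were loaded with 15 nM [3H]dopamine plus 0.1 mM ascorbic acid at 37 °C for 30 min in oxygenated Krebs-HEPES buffer pH 7.4, with domperidone present after loading. Slices were superfused with a 2 min test-drug pulse (S1), then 10 mM K+ for 2 min (S2). Five drug concentrations were used; S1/S2 fractional release ratios gave EC50.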

[3] = system: Mus musculus; experiment: In vivo analgesic activity was measured in mouse upon subcutaneous administration using tail-flick assay; format: functional; details: sc
Outline: (§1)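 Male CD-1 mice (25-35 g) were dosed subcutaneously on the back at 10 mL/kg. Tail-flick latency to a focused light beam was read by photocell as the mean of two trials, with a 12 s cutoff. Percent effect was (test − baseline)/(12 − baseline latency). ED50 with CI95 came from nonlinear regression of dose-response curves.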

[4] = system: Mus musculus; experiment: In vivo analgesic activity was measured in mouse upon subcutaneous administration using hotplate assay; format: functional; details: sc
Outline: (§2)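 Male CD-1 mice (25-35 g) were dosed subcutaneously on the back at 10 mL/kg. Hotplate held at 52 °C; latency was timed to hind-paw lick or jump. Percent effect was calculated as (test − baseline latency)/(12 − baseline latency). ED50 with CI95 came from nonlinear regression of dose-response curves.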

[5] = biological target: T2, Neuronal acetylcholine receptor; alpha4/beta2; experiment: In vitro binding affinity by inhibiting [3H]cytisine binding in rat brain tissue at Nicotinic acetylcholine receptor alpha4-beta2; format: tissue-based
[6] = biological target: T1, Neuronal acetylcholine receptor; alpha4/beta2 (Rattus norvegicus); experiment: In vitro inhibition of [3H]cytisine binding in rat brain tissue at Nicotinic acetylcholine receptor alpha4-beta2; format: tissue-based; details: concentration not given here
Outline: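 Membranes were spun at 35 000g and resuspended. They were preincubated on ice for 5 min with test drug, then given 3.5 nM [3H]cytisine for 90 min at 2 °C. Nonspecific binding was taken with 1 mM (-)-nicotine. Drug concentrations were run in triplicate, with filtration and scintillation counting.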

[7] = biological target: T2, Neuronal acetylcholine receptor; alpha4/beta2; experiment: In vitro binding affinity by inhibiting [3H]dopamine release in rat brain tissue at Nicotinic acetylcholine receptor alpha4-beta2; format: functional, tissue-based
[8] = biological target: T2, Neuronal acetylcholine receptor; alpha4/beta2; experiment: in vitro binding affinity by inhibiting [3H]cytisine binding in rat brain tissue at Nicotinic acetylcholine receptor alpha4-beta2
[9] = system: Mus musculus; experiment: In vivo analgesic agonist activity after subcutaneous administration, using tail-flick assay; format: functional; details: sc; outline: as §1
[10] = system: Mus musculus; experiment: In vivo analgesic agonist activity after subcutaneous administration, using hotplate assay; format: functional; details: sc; outline: as §2
[11] = biological target: T1, Neuronal acetylcholine receptor; alpha4/beta2 (Rattus norvegicus); experiment: In vitro % inhibition of [3H]cytisine binding in rat brain tissue at Nicotinic acetylcholine receptor alpha4-beta2 at 100 uM; format: tissue-based

T2 sequence (P09483 whole entry, the tested form may be a part): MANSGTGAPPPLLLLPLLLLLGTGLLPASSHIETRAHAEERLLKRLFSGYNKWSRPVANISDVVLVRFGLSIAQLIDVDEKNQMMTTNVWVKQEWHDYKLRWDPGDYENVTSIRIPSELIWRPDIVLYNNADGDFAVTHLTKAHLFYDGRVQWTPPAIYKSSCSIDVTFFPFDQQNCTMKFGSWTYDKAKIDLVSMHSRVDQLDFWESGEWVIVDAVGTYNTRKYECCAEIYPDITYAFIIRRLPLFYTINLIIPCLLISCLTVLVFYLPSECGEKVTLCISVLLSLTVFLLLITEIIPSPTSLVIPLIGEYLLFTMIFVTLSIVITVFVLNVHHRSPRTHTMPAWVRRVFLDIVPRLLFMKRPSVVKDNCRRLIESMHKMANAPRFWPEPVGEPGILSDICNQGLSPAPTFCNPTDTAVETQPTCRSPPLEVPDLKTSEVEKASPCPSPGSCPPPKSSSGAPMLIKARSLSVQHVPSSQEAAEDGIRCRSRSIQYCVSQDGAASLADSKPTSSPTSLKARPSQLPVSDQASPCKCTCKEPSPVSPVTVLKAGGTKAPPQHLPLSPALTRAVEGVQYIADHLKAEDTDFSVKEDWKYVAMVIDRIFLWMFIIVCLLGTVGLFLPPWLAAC
T2 sequence (P12390 whole entry, the tested form may be a part): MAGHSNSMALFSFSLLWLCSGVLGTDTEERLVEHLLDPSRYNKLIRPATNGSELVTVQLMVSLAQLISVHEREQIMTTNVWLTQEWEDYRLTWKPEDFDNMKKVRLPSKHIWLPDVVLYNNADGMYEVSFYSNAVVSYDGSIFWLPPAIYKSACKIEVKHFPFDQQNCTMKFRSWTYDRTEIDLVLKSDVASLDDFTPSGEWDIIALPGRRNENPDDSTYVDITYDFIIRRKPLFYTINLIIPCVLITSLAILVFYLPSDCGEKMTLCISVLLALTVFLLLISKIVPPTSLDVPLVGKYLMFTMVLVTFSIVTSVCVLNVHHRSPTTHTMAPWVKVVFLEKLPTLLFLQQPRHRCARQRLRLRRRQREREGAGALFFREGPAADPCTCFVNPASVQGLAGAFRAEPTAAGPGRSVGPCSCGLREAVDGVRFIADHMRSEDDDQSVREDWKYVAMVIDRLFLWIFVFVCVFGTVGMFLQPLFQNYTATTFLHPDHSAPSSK

With `COc1ccc(N2C3CCC2CC3)cn1` the inhibition [1] was < 50%.
With `c1ccc(N2C3CCC2CC3)nc1` the inhibition [1] was < 50%.
For `c1cncc(CN2C3CCC2CC3)c1`, the EC50 [2] was 1.4 nM, the ED50 [3] was 12.4 mg/kg and the ED50 [4] was 5.36 mg/kg. The Ki [5] was 98 nM.
With `c1cncc(N2C3CCC2CC3)c1` the inhibition [1] was < 50%.
For `c1ccc2nc(CN3C4CCC3CC4)ccc2c1`, the inhibition [6] was < 50%.
Work on `O=c1cccc2n1C[C@@H]1CNC[C@H]2C1` [CYTISINICLINE] yielded an EC50 [7] of 8.8 nM and a Ki [8] of 4.2 nM.
`c1cncc(CCN2C3CCC2CC3)c1` showed a Ki [5] of 2230 nM.
With `c1ccc2ncc(N3C4CCC3CC4)cc2c1` the inhibition [1] was < 50%.
Work on `Clc1ccc(CN2C3CCC2CC3)cn1` yielded an EC50 [7] of 79 nM, an ED50 [9] of 11.1 mg/kg and an ED50 [10] of 12.2 mg/kg. For the same molecule, the Ki [5] was 245 nM.
`Ic1ccc(N2C3CCC2CC3)nc1` was tested, and the inhibition [1] was < 50%.
`Clc1ccc(C2CC3CCC2N3)cn1` (stereo in doubt; 1) [EPIBATIDINE] gave an ED50 [9] of 0.00046 mg/kg and an ED50 [10] of 0.00072 mg/kg.
`c1cc(CN2C3CCC2CC3)ccn1` was tested, and the inhibition [1] was < 50%.
With `c1ccc(CN2C3CCC2CC3)nc1` the Ki [5] was 31300 nM.
For `c1cc(N2C3CCC2CC3)ccn1`, the inhibition [1] was < 50%.
In the case of `Cc1ccc(N2C3CCC2CC3)cc1`, the inhibition [11] is reported as < 50%.
With `c1ccc2c(N3C4CCC3CC4)cncc2c1` the inhibition [1] was < 50%.
